High-throughput results (PubChem)
OX1R antag-1 – antagonists of human orexin 1 receptor (OX1R); O43613; OX1R-expressing cells, FRET antagonist read-out; inhibition, % at 6.6 µM; 330,000 tested, 1.8% active; AID 485270; in the data active = inhibition mostly above about 38%, no sharp cut-off; inactive = mostly below about 40%
Target sequence (O43613 whole entry, looked up): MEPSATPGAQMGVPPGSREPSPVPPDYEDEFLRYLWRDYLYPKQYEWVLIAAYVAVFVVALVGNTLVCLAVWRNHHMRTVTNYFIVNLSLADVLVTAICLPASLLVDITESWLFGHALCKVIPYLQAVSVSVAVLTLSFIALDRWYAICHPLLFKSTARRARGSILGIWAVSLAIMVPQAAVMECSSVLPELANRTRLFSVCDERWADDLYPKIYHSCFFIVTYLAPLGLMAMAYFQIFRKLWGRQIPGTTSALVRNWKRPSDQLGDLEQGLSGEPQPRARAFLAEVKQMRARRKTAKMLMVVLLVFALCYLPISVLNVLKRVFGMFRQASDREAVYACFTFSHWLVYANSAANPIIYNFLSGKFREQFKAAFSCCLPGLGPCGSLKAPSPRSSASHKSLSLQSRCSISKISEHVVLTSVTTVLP
CHO-K1 Ca antag – counter-screen for M1 antagonists: effect in parental CHO-K1 cells. inhibition, % at 3 µM. ATP-induced calcium, Fluo-8 fluorescence. AID 602250. 360,000 tested, 0.6% active;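 active = inhibition above a per-plate cutoff, the plate's mean sample inhibition plus 3 SD, cut at about 24% in these data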
CHO parental Ca – counter-screen: ATP calcium response change in parental CHO cells; parental CHO-K1, ATP-induced calcium, Fluo-8 fluorescence; inhibition, % at 5.6 µM; 330,000 tested, 0.63% active; AID 463079;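 active = inhibition above that plate's mean sample inhibition plus 3 SD, cut at about 26% in these data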
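Test system: parental CHO cells; detection: calcium-sensitive Fluo-8 fluorescence; evaluation: percent inhibition of calcium signal; also added: ATP as calcium-mobilizing challenge; repeats: one well per compound; control set: ATP-challenged DMSO wells low, unchallenged DMSO wells high; compound: single nominal dose of 5.6 µM per compound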
OX1R antag-2 – human HCRTR1 antagonism; 330,000 tested, 0.43% active; inhibition, % at 5 µM; CHO/OX1R cells, Fluo-8 calcium fluorescence, orexin A; O43613;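 active = inhibition above its plate's threshold, mean inhibition of all tested compounds on the plate plus 3 SD, cut at about 37% in these data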
M1 PAM parental – counter-screen for M1 PAMs: effect in parental CHO-K1 cells | ATP EC20, Fluo-8 calcium fluorescence; 0% at ATP EC20, 100% at ATP max | activation, % at 3 µM | 360,000 tested, 0.02% active | AID 602247;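 active = activation above the run cutoff, the mean activation of all test compounds plus 3 SD, cut at about 40% in these data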;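 also: peak over basal fluorescence ratio in a 140 s read after ATP addition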
CHO-K1 Ca ag – counter-screen for M1 agonists: effect in parental CHO-K1 cells | 360,000 tested, 0.48% active | Fluo-8 calcium fluorescence; scaled to maximal ATP response, vehicle zero | AID 602248 | activation, % at 3 µM; in the data active = activation above about 15%;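 also: untransfected CHO-K1 host cells lacking M1 receptor as counterscreen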
Numbers stand for hits; . = inactive; / = not tested or not shown. Compounds with a hit are over-represented: about 2.9% of the library has one in this group of screens.

SMILES | OX1R antag-1 | CHO-K1 Ca antag | CHO parental Ca | OX1R antag-2 | M1 PAM parental | CHO-K1 Ca ag
Cc1cc(C)c(C2=CC(=O)C[C@H](c3ccc4c(c3)OCO4)C2)c(C)c1 | . | . | . | . | . | .
N#Cc1ccc(S(=O)(=O)N2CCCCC2c2cc(C(=O)Nc3cccc4c3CCCC4)no2)cc1 (stereo unspecified) | / | . | / | / | . | .
O=C(CN1C(=O)c2ccccc2C1=O)Nc1cccc([N+](=O)[O-])c1 | . | . | . | . | . | .
Cc1ccsc1-c1nc(CSCC(=O)NCc2ccc3c(c2)OCO3)c(C)o1 | 39.7 | . | . | . | . | .
CNC(=O)c1c(NC(=O)c2nc3ccccc3s2)sc2c1CCC2 | 44.0 | . | . | . | . | .
CCCCn1c(SCc2nc(N)nc(Nc3ccccc3C)n2)nc2ccccc2c1=O | 71 | . | . | . | . | .
Cc1c(NC(=O)c2ccccc2N(C)S(=O)(=O)c2ccccc2)c(=O)n(-c2ccccc2)n1C | 41 | . | . | . | . | .
O=[N+]([O-])c1cnccc1Nc1ccccc1 | 58 | . | . | . | . | .
COC(=O)C1=C(C)NC(C)=C(C(=O)OC)C1c1ccco1 | . | . | . | . | . | 19
COC(=O)C1(Cc2cc(-c3ccccc3)no2)CCN(C(=O)OC(C)(C)C)CC1 | . | . | . | . | . | .
CCOC(=O)C1=CCN(S(=O)(=O)c2ccc(F)cc2)C1c1cccc(C)c1 (stereo unspecified) | / | . | / | / | . | .
CC(=O)Nc1ccc(N/C(=N\S(=O)(=O)c2ccccc2)c2ccccc2)cc1 | . | . | . | . | . | .
CC(=O)c1nn(-c2ccccc2)cc1C(=O)c1ccc(Br)cc1 | . | . | 40 | . | . | .
Cc1ccccc1N(CC(=O)NCCSc1ccccn1)S(=O)(=O)c1ccccc1 | . | . | . | . | . | .
CN(C(=O)COC(=O)Cc1c(F)cccc1Cl)c1c(N)n(Cc2ccccc2)c(=O)[nH]c1=O | . | . | . | . | . | .
Cc1ccc(C(=O)N/C(=C/c2cccnc2)C(=O)N2CCCCCC2)cc1 | . | 46.8 | . | . | . | .
COc1cc(/C=C2/NC(=O)N(Cc3ccccc3F)C2=O)ccc1Oc1ccc([N+](=O)[O-])cn1 | . | . | . | . | . | .
CCn1c(SCC(=O)Nc2ccc3c(c2)OCO3)nnc1C(C)C | . | . | . | . | . | .
CC(=O)N(C)c1ccc(OCC(O)Cn2c(C)nc3ccccc32)cc1 (stereo unspecified) | . | . | . | . | . | .
CC(C)OC(=O)c1c2c(n3ccccc13)C(=O)c1ccccc1C2=O | . | . | . | . | . | 18
COc1ccc(-c2cc(C(=O)NCc3cccc(Cl)c3)[nH]n2)c(C)c1 | / | . | / | / | . | .
O=C1c2ccccc2C(=O)C1c1nccc2ccccc12 | . | . | . | . | . | .
Cc1[nH]n(-c2ccccc2)c(=O)c1S(=O)(=O)c1ccccc1 | . | . | . | . | . | .
COCC(C)n1c(SCc2nc(N)nc(Nc3ccccc3C)n2)nc2ccccc2c1=O (stereo unspecified) | . | . | . | . | . | .
CN(C(=O)c1cccc(NC(=O)Cc2ccc(NC(=O)C3CCCN(C(=O)C4CCC4)C3)cc2)c1)C1CCCC1 (stereo unspecified) | / | . | / | / | . | .
SMILES | OX1R antag-1 | CHO-K1 Ca antag | CHO parental Ca | OX1R antag-2 | M1 PAM parental | CHO-K1 Ca ag
COc1ccc(NC(=O)CSc2n[nH]c(=O)n2Cc2ccccc2)cc1Cl | . | . | . | . | . | .
CCn1c(SCC(=O)Nc2nc(-c3ccc(C)cc3)cs2)nnc1-c1ccccc1O | . | . | 33 | . | . | .
O=C(NC(=S)N1CCN(Cc2ccccc2)CC1)c1ccco1 | . | . | 100 | . | . | .
CCOC(=O)C1=CCN(S(=O)(=O)c2ccc(F)cc2)C1c1cccc(F)c1 (stereo unspecified) | / | 27.2 | / | / | . | .
O=C(CN1CCCC1c1cccs1)Nc1cccc(S(=O)(=O)N2CCCC2)c1 (stereo unspecified) | 32 | . | . | . | . | .
O=S(=O)(Nc1cccc(S(=O)(=O)N2CCCC2)c1)c1ccc(Br)cc1 | / | . | / | / | . | .
COc1c(Cl)cnn(-c2ccc(Cl)c(Cl)c2)c1=O | . | . | . | . | . | 17
COc1ccc(CCNc2nc3ccccc3n3nnnc23)cc1OC | . | 27 | . | . | . | .
Cc1ccc(OCCCn2c(=O)sc3ccccc32)cc1 | . | 24 | . | . | . | .
CC(C)n1c(NCc2ccccc2O)nc2ccccc21 | . | . | . | . | . | 23
CC(C)CNC(=O)c1ccccc1NC(=O)c1ccccc1N(C)S(=O)(=O)c1ccccc1 | 69 | . | . | . | . | .
COc1ccccc1CNC(=O)CSc1ccc(-c2ccccn2)nn1 | . | . | . | . | . | .
O=C(NCc1ccc(F)cc1)C1CCCN1S(=O)(=O)c1ccc(F)cc1 (stereo unspecified) | / | . | / | / | . | .
Cc1ccccc1CS(=O)(=O)c1nnc([C@H](CC(C)C)NC(=O)OC(C)(C)C)o1 | . | . | 43 | . | . | .
Cc1cc(C)cc(NC(=O)CCn2c(=O)c3cccn3c3ccccc32)c1 | 41 | . | . | . | . | .
CCCN1CCC(=O)N([C@H](CSc2ccc(OC)cc2)c2ccccc2)CC1 | . | . | . | . | . | .
O=C(O)CCCN1C(=O)/C(=C/c2ccc(-c3nc4ccccc4s3)o2)SC1=S | . | . | . | . | . | .
CCOC(=O)c1ccc(NC(=O)Nc2ccc(F)cc2)cc1 | 52 | 49 | . | . | . | .
O=C(NC1CCCCC1)C1CC(=O)N(c2ccccc2)C1 (stereo unspecified) | . | . | . | . | . | .
O=C(N/C(=C\c1ccc([N+](=O)[O-])cc1)C(=O)N1CCCCC1)c1ccccc1 | 74.8 | . | . | . | . | .
O=C(Nc1ccc(S(=O)(=O)Nc2ccccn2)cc1)c1ccc(Cl)cc1Cl | . | . | . | . | . | .
Cc1cc(NC(=O)c2ccc(COc3ccccc3Cl)o2)no1 | . | . | 53.1 | . | . | .
CC(C)NC(=O)c1onc(CSc2cccc3ccccc23)c1C(=O)O | . | . | . | . | . | .
Cc1ccc(NC(=O)Nc2ccc(F)cc2)cc1Cl | . | 25.8 | 40.5 | . | . | .
CCn1c(SCC(=O)c2ccccc2)nnc1-c1cccs1 | . | 26 | . | . | . | .
O=C(CSc1ccc(-c2cccs2)nn1)NCc1ccccc1Cl | 70 | / | . | . | / | /
